# Active and inactive are the calls of the source. The rule behind the calls is not given here.
# Legend:
# [1] = Inhibition of CpxA in Escherichia coli harboring lacZ reporter gene assessed as activation of CpxR incubated for 5 hrs by beta-galactosidase assay
# Summary of the method: (§1)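 Read-out is a CpxR-responsive lacZ reporter in a modified E. coli strain, measured as beta-galactosidase activity. Where potency is given it is an EC50. Values are mean ± SEM of at least three separate experiments, each run in triplicate. Compounds showing cytotoxicity or general stress-response activation were not scored.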
# Escherichia coli [2] = assay: Inhibition of CpxA phosphatase activity in Escherichia coli assessed as increase in the ratio of CpxR-P to CpxR at 10 uM incubated for 5 hrs by densitometric method
# Summary of the method: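 Wild-type and ΔcpxA E. coli were grown in medium with 0.4% glucose, with 0 or 10 μM compound. CpxR phosphorylation was resolved by Phos-Tag gel and Western blot. His6CpxR incubated with 0 or 20 mM acetyl phosphate served as a marker. The CpxR-P:CpxR ratio was quantified by densitometry, as average and standard deviation of 5 independent experiments.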
# Escherichia coli [3] = assay: Inhibition of CpxA in Escherichia coli harboring lacZ reporter gene assessed as activation of CpxR up to 80 uM incubated for 5 hrs by beta-galactosidase assay; summary of the method: as §1
# [4] = Drug uptake in Escherichia coli BW25113 at 16 to 128 ug/ml incubated for 1 to 40 mins by UHPLC-Q/TOF analysis; format: ADME
# Summary of the method: (§2)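 Isogenic E. coli strains: wild-type efflux or TolC-deficient (efflux-deficient), each with or without an arabinose-induced large outer-membrane pore (hyperporinated). Cells were incubated with increasing compound concentrations. Intracellular accumulation was measured by mass spectrometry after 1 and 40 min.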
# [5] = Drug uptake in Escherichia coli BW25113 harboring tolC deletion mutant at 16 to 128 ug/ml incubated for 1 to 40 mins by UHPLC-Q/TOF analysis; format: ADME; summary of the method: as §2
# [6] = Drug uptake in Escherichia coli BW25113 attTn7::mini-Tn7T-Kmrr-araC-ParaBAD-fhuAdeltaCdelta4L at 16 to 128 ug/ml incubated for 1 to 40 mins by UHPLC-Q/TOF analysis; format: ADME; summary of the method: as §2
# [7] = Drug uptake in Escherichia coli BW25113 deltatolCygiBCattTn7::mini-Tn7T-Kmr-araC-ParaBAD-fhuAdeltaCdelta4L at 16 to 128 ug/ml incubated for 1 to 40 mins by UHPLC-Q/TOF analysis; format: ADME; summary of the method: as §2
EC50 ([1]; read-out: EC50) [µM],Structure (SMILES),other results
> 100,N#Cc1ccc2[nH]c3c(c2c1)CCCC3N (racemic),–
> 100,NC1CCCc2c1[nH]c1ccc(C(=O)O)cc21 (racemic),–
79.5,NCc1cc2cc(F)ccc2[nH]1,–
–,NC1CCCc2c1[nH]c1cc(C(F)(F)F)ccc21 (racemic),EC50 [1]: Nd(Toxic)
3.5,N[C@@H]1CCCc2c1[nH]c1ccc(F)cc21,inhibition (Escherichia coli [2]): Active
24.8,NC1CCCc2c1[nH]c1ccc([N+](=O)[O-])cc21 (racemic),inhibition (Escherichia coli [2]): Active
–,N[C@H](Cc1ccccc1)C(=O)Nc1ccc(F)cc1,inhibition (Escherichia coli [3]): inactive
–,CC(C)[C@@H](N)C(=O)Nc1ccc(F)c(F)c1,inhibition (Escherichia coli [3]): inactive
–,NC1CCCc2c1[nH]c1ccc(Br)cc21 (racemic),EC50 [1]: Nd(Toxic)
–,CCC(C)[C@@H](N)C(=O)Nc1ccc(F)cc1 (stereo not given in full),inhibition (Escherichia coli [3]): inactive
56.8,NC1CCCc2c1[nH]c1c(F)cccc21 (racemic),–
–,C[C@@H](N)C(=O)Nc1ccc(F)cc1,inhibition (Escherichia coli [3]): inactive
23.1,NC1CCCc2c1[nH]c1ccc(C(F)(F)F)cc21 (racemic),–
2.7,NC1CCCc2c1[nH]c1cc(F)c(F)cc21 (racemic),–
> 100,NC1CCCc2c1[nH]c1cccc(C(F)(F)F)c21 (racemic),–
–,Fc1ccc2[nH]c3c(c2c1)CCCC3,Drug uptake [4]: Active; Drug uptake [5]: Not Active

EC50 ([1]; read-out: EC50) [µM],Structure (SMILES),other results
–,C[C@@H](N)C(=O)Nc1ccc(F)c(F)c1,inhibition (Escherichia coli [3]): inactive
65.9,NC1CCCc2c1[nH]c1cccc(F)c21 (racemic),–
> 100,N[C@H]1CCCc2c1[nH]c1ccc(F)cc21,–
> 100,NC1CCCc2c1[nH]c1ccc(S(N)(=O)=O)cc21 (racemic),–
1.1,N[C@@H]1CCCc2c1[nH]c1cc(F)c(F)cc21,–
> 100,NC1CCCc2c1[nH]c1c(C(F)(F)F)cccc21 (racemic),–
44.2,CC(N)c1cc2cc(Br)ccc2[nH]1 (stereo not given),–
> 100,COC(=O)c1ccc2[nH]c3c(c2c1)CCCC3N (racemic),–
> 160,O=[N+]([O-])c1ccc2[nH]c3c(c2c1)CCCC3,–
34.1,Cc1ccc2[nH]c3c(c2c1)CCCC3N (racemic),–
> 100,OC1CCCc2c1[nH]c1ccccc21 (stereo not given),–
11.9,NC1CCCc2c1[nH]c1cc(F)ccc21 (racemic),–
30.2,NC1CCCc2c1[nH]c1ccccc21 (racemic),–
7.7,NC1CCCc2c1[nH]c1ccc(F)cc21 (racemic),Drug uptake [4]: Active; Drug uptake [6]: Active; Drug uptake [5]: Active; Drug uptake [7]: Active
–,CC(C)[C@@H](N)C(=O)Nc1ccc(F)cc1,inhibition (Escherichia coli [3]): inactive
10.9,NC1CCCc2c1[nH]c1ccc(Cl)cc21 (racemic),–

Structure (SMILES),EC50 ([1]; read-out: EC50) [µM],other results
COc1ccc2[nH]c3c(c2c1)CCCC3N (racemic),> 100,–
